Assay type in all cases: functional
Assay [1] has as its system Mycobacterium avium. In words: Antimycobacterial activity against Mycobacterium avium My 330/88 after 21 days by micromethod. Particulars: My 330/88, 504 h.
Assay [2] has as its system Mycobacterium avium. In words: Antimycobacterial activity against Mycobacterium avium My 330/88 after 14 days by micromethod. Particulars: My 330/88, 336 h.
In assay [3] the test system is Mycobacterium kansasii. In words: Antimycobacterial activity against Mycobacterium kansasii My 235/80 after 7 days by micromethod. Particulars: My 235/80, 168 h.
The subject of assay [4] is Mycobacterium kansasii. Kind of assay: Antimycobacterial activity against Mycobacterium kansasii My 6509/96 clinical isolate after 14 days by micromethod. Particulars: My 6509/96, 336 h.
Assay [5] relates to Mycobacterium kansasii. In words: Antimycobacterial activity against Mycobacterium kansasii My 235/80 after 14 days by micromethod. Particulars: My 235/80, 336 h.
Assay [6] relates to Mycobacterium tuberculosis. In words: Antimycobacterial activity against Mycobacterium tuberculosis My 331/88 after 21 days by micromethod. Particulars: My 331/88, 504 h. The procedure, abridged:
(§1)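 MIC by micromethod at 37 °C, read after 14 and 21 days. Inocula were M. tuberculosis My 331/88 at 10^-3 dilution and M. avium My 330/88 at 10^-5 dilution. Compounds added in DMSO across 1000, 500, 250, 125, 62.5, 32, 16, 8, 4, 2, 1 and 0.5; isoniazid standard in sterile water. MIC taken as the lowest concentration inhibiting growth.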

Assay [7] concerns Mycobacterium kansasii. Kind of assay: Antimycobacterial activity against Mycobacterium kansasii My 6509/96 clinical isolate after 7 days by micromethod. Particulars: My 6509/96, 168 h.
Assay [8] concerns Mycobacterium tuberculosis. In words: Antimycobacterial activity against Mycobacterium tuberculosis My 331/88 after 14 days by micromethod. Particulars: My 331/88, 336 h. The procedure, abridged: as §1
The subject of assay [9] is Mycobacterium kansasii. In words: Antimycobacterial activity against Mycobacterium kansasii My 235/80 after 21 days by micromethod. Particulars: My 235/80, 504 h.
Assay [10] concerns Mycobacterium kansasii. In words: Antimycobacterial activity against Mycobacterium kansasii My 6509/96 clinical isolate after 21 days by micromethod. Particulars: My 6509/96, 504 h.

In brackets after ≈: the same amount, converted by molar mass.

In the case of `COc1cc(Cl)ccc1C(=O)Nc1ccc(Cl)c(Cl)c1`, the MIC in assay [1], in assay [2], in [3], in assay [4], in [5] and in assay [6] was 125 µM (≈ 41.3 µg/mL) throughout. Also, the MIC in assay [7], in [8], in assay [9] and in assay [10] was 125 µM (≈ 41.3 µg/mL) each time.
Consider `COc1ccc(Cl)cc1C(=S)Nc1ccc(Cl)cc1`, for which the MIC in assay [1] is 32 µM (≈ 9.99 µg/mL); in assay [2], 32 µM (≈ 9.99 µg/mL); in [3], 8 µM (≈ 2.5 µg/mL); in assay [4] it was 16 µM (≈ 5 µg/mL); in assay [5], 32 µM (≈ 9.99 µg/mL); in [6], 16 µM (≈ 5 µg/mL). Further, the MIC in [7] is 16 µM (≈ 5 µg/mL); in assay [8], 16 µM (≈ 5 µg/mL); in [9], 62.5 µM (≈ 19.5 µg/mL); in [10] it was 32 µM (≈ 9.99 µg/mL).
With `COc1ccc(Cl)cc1C(=O)Nc1cccc([N+](=O)[O-])c1`, the MIC came out at 250 µM (≈ 76.7 µg/mL) in assay [1]; 250 µM (≈ 76.7 µg/mL) in assay [2]; 125 µM (≈ 38.3 µg/mL) in assay [3]; 125 µM (≈ 38.3 µg/mL) in [4]; 125 µM (≈ 38.3 µg/mL) in [5]; 125 µM (≈ 38.3 µg/mL) in assay [6]. The MIC in assay [7], in [8], in assay [9] and in [10] was 125 µM (≈ 38.3 µg/mL) in each case.
As for `COc1ccc(Cl)cc1C(=O)Nc1ccc([N+](=O)[O-])cc1`, the MIC in assay [1], in [2], in [3], in assay [4], in assay [5] and in assay [6] was 125 µM (≈ 38.3 µg/mL) each time. In addition, the MIC in assay [7], in assay [8], in assay [9] and in [10] was 125 µM (≈ 38.3 µg/mL) in each case.
Take `COc1cc(Cl)ccc1C(=S)Nc1ccc(C(F)(F)F)cc1`: the MIC in assay [1] was found to be 32 µM (≈ 11.1 µg/mL); in assay [2], 32 µM (≈ 11.1 µg/mL); in assay [3] it was 16 µM (≈ 5.53 µg/mL); in assay [4], 32 µM (≈ 11.1 µg/mL); in assay [5], 32 µM (≈ 11.1 µg/mL); in assay [6], 16 µM (≈ 5.53 µg/mL). Moreover, the MIC in [7] was found to be 8 µM (≈ 2.77 µg/mL); in assay [8], 8 µM (≈ 2.77 µg/mL); in assay [9], 62.5 µM (≈ 21.6 µg/mL); in assay [10], 32 µM (≈ 11.1 µg/mL).
In the case of `COc1ccc(Cl)cc1C(=S)Nc1ccc([N+](=O)[O-])cc1`, the MIC in [1] was 250 µM (≈ 80.7 µg/mL); in assay [2], 250 µM (≈ 80.7 µg/mL); in [3] it was 125 µM (≈ 40.3 µg/mL); in assay [4], 250 µM (≈ 80.7 µg/mL); in [5], 250 µM (≈ 80.7 µg/mL); in assay [6] it was 32 µM (≈ 10.3 µg/mL). Also, the MIC stood at 125 µM (≈ 40.3 µg/mL) in [7], 32 µM (≈ 10.3 µg/mL) in assay [8], 250 µM (≈ 80.7 µg/mL) in assay [9] and 250 µM (≈ 80.7 µg/mL) in [10].
Consider `COc1ccc(Cl)cc1C(=S)Nc1cccc(C(F)(F)F)c1`, for which the MIC in assay [1] came out at 32 µM (≈ 11.1 µg/mL); in [2] it was 32 µM (≈ 11.1 µg/mL); in assay [3], 8 µM (≈ 2.77 µg/mL); in assay [4], 16 µM (≈ 5.53 µg/mL); in assay [5], 16 µM (≈ 5.53 µg/mL); in [6], 16 µM (≈ 5.53 µg/mL). In addition, the MIC in assay [7] was found to be 8 µM (≈ 2.77 µg/mL); in assay [8] it was 16 µM (≈ 5.53 µg/mL); in assay [9], 16 µM (≈ 5.53 µg/mL); in assay [10], 16 µM (≈ 5.53 µg/mL).
As for `COc1cc(Cl)ccc1C(=O)Nc1ccc(Cl)cc1`, the minimal inhibitory concentration (MIC) in [1] was determined as 32 µM (≈ 9.48 µg/mL); in [2], 8 µM (≈ 2.37 µg/mL); in [3], 8 µM (≈ 2.37 µg/mL); in [4], 16 µM (≈ 4.74 µg/mL); in [5], 16 µM (≈ 4.74 µg/mL); in assay [6] it was 125 µM (≈ 37 µg/mL). The MIC was determined as 8 µM (≈ 2.37 µg/mL) in assay [7], 125 µM (≈ 37 µg/mL) in assay [8], 62.5 µM (≈ 18.5 µg/mL) in assay [9] and 62.5 µM (≈ 18.5 µg/mL) in assay [10].
For the molecule `COc1cc(Cl)ccc1C(=S)Nc1cccc(Br)c1`, the MIC in assay [1] came out at 125 µM (≈ 44.6 µg/mL); in assay [2] it was 125 µM (≈ 44.6 µg/mL); in [3] it was 125 µM (≈ 44.6 µg/mL); in assay [4], 125 µM (≈ 44.6 µg/mL); in [5] it was 125 µM (≈ 44.6 µg/mL); in assay [6], 32 µM (≈ 11.4 µg/mL). For the same molecule, the MIC in assay [7] stood at 125 µM (≈ 44.6 µg/mL); in assay [8], 32 µM (≈ 11.4 µg/mL); in [9], 125 µM (≈ 44.6 µg/mL); in [10] it was 125 µM (≈ 44.6 µg/mL).

(Values after ChEMBL document CHEMBL2086318, “Synthesis and in vitro antimycobacterial activity of 2-methoxybenzanilides and their thioxo analogues” (Eur J Med Chem, 2012).)
